This is an account of results in ChEMBL document CHEMBL4138055, “Determination and reduction of translocator protein (TSPO) ligand rs6971 discrimination” (Medchemcomm, 2017).

The term Ki denotes a dissociation constant, usually derived from enzyme kinetics or from competition with a known ligand. Read a high Ki as lower affinity. Broadly, the IC50 is the point on the concentration scale where inhibition reaches its midpoint.

Structures are written as SMILES.

For one assay, the species on record is Homo sapiens. Description: Selectivity ratio of Ki for human TSPO A147T mutant to Ki for human wild type TSPO.
In assay [1] the target is T1, Translocator protein (Homo sapiens, UniProt P30536). As to the kind of experiment: Displacement of [3H]PK11195 from human wild type TSPO expressed in HEK293T cell membranes after 90 mins by scintillation counting method. Background: In a radioligand displacement assay an active substance lowers the binding of a labelled ligand.
T1 sequence (P30536 whole entry): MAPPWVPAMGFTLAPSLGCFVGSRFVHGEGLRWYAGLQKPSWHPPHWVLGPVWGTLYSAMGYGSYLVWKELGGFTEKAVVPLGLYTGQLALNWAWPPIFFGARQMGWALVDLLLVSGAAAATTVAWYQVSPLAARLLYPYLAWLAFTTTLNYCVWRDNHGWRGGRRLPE
In assay [2] the test system is HEK-293T. Description: Antiproliferative activity against HEK293T cells expressing human TSPO A147T mutant after 48 hrs by BrdU incorporation assay. It is filed as functional, cell-based. The gist of the method:
(§1)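 293T cells stably expressing human TSPO WT or A147T (lentiviral, puromycin-selected) seeded at 8.75 × 10³ cells/well on poly-L-lysine-coated plates, treated next day with vehicle or compound (1–100 μM) for 48 h. BrdU added for 4 h at 37 °C, incorporation detected by ELISA, absorbance read at 450 nm.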
A general note: Dividing cells build labelled thymidine or BrdU into new DNA.

The nature of assay [3]: Selectivity ratio of IC50 for HEK293T cells expressing human TSPO A147T mutant assessed as decrease in cell proliferation to IC50 for HEK293T cells expressing human wild type TSPO assessed as decrease in cell proliferation. The assay is classed as functional.
The subject of assay [4] is HEK-293T. Description: Cytotoxicity against HEK293T cells expressing human wild type TSPO assessed as decrease in cell viability after 48 hrs by CellTiter blue assay. It is filed as functional, cell-based. The method in brief: (§2)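 Stable TSPO WT or A147T 293T cells at 8.75 × 10³ cells/well on poly-L-lysine-coated plates, exposed next day to vehicle or compound (1–100 μM) for 48 h. CellTiter Blue (resazurin to resorufin) added for 4 h at 37 °C, fluorescence read at Ex560/Em590 nm.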

Assay [5] can be described thus: Selectivity ratio of IC50 for HEK293T cells expressing human TSPO A147T mutant assessed as decrease in cell viability to IC50 for HEK293T cells expressing human wild type TSPO assessed as decrease in cell viability. The assay is classed as functional.
In assay [6] the test system is HEK-293T. As to the kind of experiment: Cytotoxicity against HEK293T cells expressing human TSPO A147T mutant assessed as decrease in cell viability after 48 hrs by CellTiter blue assay. It is filed as functional, cell-based. The gist of the method:
as §2
A general note: The colour change of resazurin is a common sign of viable cells or microbes.

Assay [7] relates to HEK-293T. As to the kind of experiment: Antiproliferative activity against HEK293T cells expressing human wild type TSPO after 48 hrs by BrdU incorporation assay. It is filed as functional, cell-based. The gist of the method:
as §1

For assay [8], the target named is T1, Translocator protein. Description: Ratio of Ki for displacement of [3H]PK11195 from human brain TSPO isolated from low affinity binder patient to Ki for [3H]PK11195 from human brain TSPO isolated from high affinity binder patient.

For the compound `CCN(CC)C(=O)Cn1c2ccccc2c2cc(-c3ccc(OC)cc3)ccc21`, the Ratio Ki in the assay filed under Homo sapiens was 3.2. Moreover, the Ki at Translocator protein [1] turned out to be 0.0289 µM.
For the compound `CCN(CC)C(=O)Cn1c2ccccc2c2cc(-c3ccccc3)ccc21`, the 50% inhibitory concentration (IC50) in the assay with HEK-293T [2] amounted to 47.1 µM; with HEK-293T [4], 23.7 µM; with HEK-293T [6] it was 22.9 µM; with HEK-293T [7] it was 50.5 µM. For the same compound, the “Ratio IC50” value is recorded as 0.9 in assay [3] and 1 in assay [5]. The Ratio Ki in the assay filed under Homo sapiens came out at 5.1. Also, at Translocator protein [1], the inhibition constant Ki stood at 0.0316 µM.
For the compound `CCC(C)N(C)C(=O)c1cc2ccccc2c(-c2ccccc2Cl)n1` (centres undefined) [PK-11195], the IC50 was more than 100 µM in the assay on HEK-293T [2], 67.4 µM with HEK-293T [4], 69.2 µM in the assay on HEK-293T [6] and more than 100 µM with HEK-293T [7].
`CCN(CC)C(=O)Cn1c2ccccc2c2ccccc21`: the Ratio Ki in the assay listed under Homo sapiens turned out to be 5.9. On Translocator protein [1], this compound returned an inhibition constant (Ki) of 0.0301 µM.
The matching figures for `CCN(CC)C(=O)Cn1c2ccccc2c2cc(Br)ccc21`: 5.1 and 0.0315 µM.
Turning to `CCN(Cc1ccccc1)C(=O)Cn1c(=O)n(C)c2cnc(-c3ccccc3)nc21`, the IC50 in the assay with HEK-293T [2] is more than 100 µM; with HEK-293T [4] it was 29.5 µM; with HEK-293T [6] it was 26.2 µM; in the assay on HEK-293T [7], more than 100 µM. In [5], the “Ratio IC50” value came out at 0.9. In addition, the Ratio Ki in the assay filed under Homo sapiens was found to be 4.9; on Translocator protein [8], 12.6. The Ki at Translocator protein [1] was determined as 0.0064 µM.
As to `CCN(CC)C(=O)Cc1c(-c2ccc(OC)cc2)nn2c(C)cc(C)nc12`, the half-inhibitory concentration (IC50) in the assay with HEK-293T [2], with HEK-293T [4], in the assay with HEK-293T [6] and in the assay with HEK-293T [7] was more than 100 µM each time.
Regarding `CCN(Cc1ccccc1)C(=O)Cn1c2ccccc2c2ccccc21`, the IC50 with HEK-293T [2], in the assay with HEK-293T [4], in the assay with HEK-293T [6] and in the assay on HEK-293T [7] was more than 100 µM each time. The Ratio Ki in the assay listed under Homo sapiens worked out at 5. At Translocator protein [1], this compound displayed an inhibition constant Ki of 0.0916 µM.
Take `CCN(CC)C(=O)Cn1c2ccccc2c2cc(-c3ccccc3OC)ccc21`: in the assay filed under Homo sapiens, the Ratio Ki stood at 5.4. At Translocator protein [1], the Ki came to 0.0254 µM.
On to `CCN(Cc1ccccc1)C(=O)Cn1c2ccccc2c2cc(Br)ccc21`, for which, on Translocator protein [1], the Ki came to 0.0543 µM.
